From ChEMBL document CHEMBL1156347, “Immunomodulatory constituents from an Ascomycete, Eupenicillium crustaceum, and revised absolute structure of macrophorin D” (J Nat Prod, 2001)
Converted amounts (≈) assume the structure as drawn.

Assays:
T-cell = assay: Ratio of IC50 for mouse T cells proliferation to IC50 for mouse B cells proliferation; type: functional
[1] = Immunosuppressant activity in mouse B cells assessed as inhibition of LPS-induced cell proliferation; type: functional, cell-based
Outline: (§1)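 Splenic lymphocytes from male BALB/c mice aged 7-11 weeks, stimulated with concanavalin A (T cells) or LPS (B cells). Proliferation read as formation of MTT-formazan from exogenous MTT in the lymphocytes. Seven concentrations tested, each point the mean of 3 experiments. IC50 read from the concentration-versus-proliferation curve.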

[2] = Immunosuppressant activity in mouse T cells assessed as inhibition of concanavalin A-induced cell proliferation; type: functional, cell-based; outline: as §1

With `C=C1CC[C@H]2C(C)(C)CCC[C@]2(C)[C@H]1C[C@@]12O[C@@H]1C(=O)C(COC(=O)C[C@@](C)(O)CC(=O)O)=CC2=O` the “Ratio IC50” value (T-cell) was 2, the IC50 [1] was 2 µg/mL (≈ 3.98 µM) and the IC50 [2] was 4.5 µg/mL (≈ 8.95 µM).
In the case of `C=C1CC[C@H]2C(C)(C)CCC[C@]2(C)[C@H]1C[C@@]12O[C@@H]1C(=O)C(CO)=CC2=O`, the “Ratio IC50” value (T-cell) is reported as 2, the IC50 [1] is reported as 0.25 µg/mL (≈ 0.697 µM) and the IC50 [2] is reported as 0.5 µg/mL (≈ 1.39 µM).
With `Cn1cnc([N+](=O)[O-])c1Sc1ncnc2[nH]cnc12` [AZATHIOPRINE] the IC50 [1] was 2.7 µg/mL (≈ 9.74 µM) and the IC50 [2] was 2.7 µg/mL (≈ 9.74 µM).
`C=CC[C@@H]1/C=C(\C)C[C@H](C)C[C@H](OC)[C@H]2O[C@@](O)(C(=O)C(=O)N3CCCC[C@H]3C(=O)O[C@H](/C(C)=C/[C@@H]3CC[C@@H](O)[C@H](OC)C3)[C@H](C)[C@@H](O)CC1=O)[C@H](C)C[C@@H]2OC` [TACROLIMUS ANHYDROUS] gave an IC50 [1] of 0.0016 µg/mL (≈ 0.00199 µM) and an IC50 [2] of 1.5e-05 µg/mL (≈ 1.87e-05 µM).
